Results reported in ChEMBL document CHEMBL1121966, “(2R*,3S*)-1-[125I]Iodo-2,3-bis(4-hydroxyphenyl)pentane ([125I]iodonorhexestrol) and (2R*,3S*)-1-[77Br]Bromo-2,3-bis(4-hydroxyphenyl)pentane ([77Br]bromonorhexestrol), two gamma-emitting estrogens that show receptor-mediated uptake by target tissues in vivo” (1982).
Values joined by “and” are separate entries in the source; they are usually repeats but may differ in a detail not shown here. Equal values may be shown once.

What was measured:
Rattus norvegicus [1] = species on record: Rattus norvegicus; test: Solvolytic stability was measured relative to p-hydroxyphenethyl bromide; assay type: functional
Method in brief: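 Solvolysis rates were measured in 40% ethanol-water at 50 °C, buffered to pH 7. Values are 1/k_rel = (k_compound/k_p-hydroxyphenylethyl bromide)^-1.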

Rattus norvegicus [2] = species on record: Rattus norvegicus; test: % compound injected per gram uterus at 6 hr; assay type: functional
Rattus norvegicus [3] = species on record: Rattus norvegicus; test: Percent injected dose per gram esophagus at 6 hr; assay type: functional
Method in brief: (§1)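 Dual-label study in immature 25-day female Sprague-Dawley rats (ca. 50 g). Each received 2 μCi [77Br]bromo tracer (≤1.25 pmol/dose) and 2 μCi 16α-[125I]iodoestradiol (2 pmol/dose) by tail or jugular vein, in ethanol diluted with saline/rat serum 1:1. Rats were killed at 3 or 6 h; blood and 11 tissues were weighed and counted. Five rats per time point; mean ± SD.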

Rattus norvegicus [4] = species on record: Rattus norvegicus; test: Percent injected dose per gram liver at 1 hr; assay type: functional
Method in brief: (§2)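 Immature (25 day) female Sprague-Dawley rats (ca. 50 g) were dosed iv (jugular or tail vein) in ethanol plus 0.9% NaCl/rat serum (1:1). Doses were 2 μCi of [125I]iodonorhexestrol (≤15 pmol/dose), or 2 μCi each of [77Br]bromonorhexestrol (≤1.25 pmol/dose) and 16α-[125I]iodoestradiol (2 pmol/dose). Rats were killed at 1, 3 or 6 h; blood and tissues were weighed and γ-counted. Thyroid weight assumed 0.005 g/100 g body weight. Mean ± SD.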

[5] = Percent injected dose per gram liver at 6 hr; assay type: functional; method in brief: as §2
Rattus norvegicus [6] = species on record: Rattus norvegicus; test: Percent injected dose per gram lung at 1 hr with unlabeled estradiol; assay type: functional
Method in brief: (§3)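 Same iv biodistribution in immature female rats, killed at 1 h, with unlabeled estradiol coinjected to block receptor uptake: 9 μg with [125I]iodonorhexestrol (3 rats), 18 μg with the [77Br]bromonorhexestrol/16α-[125I]iodoestradiol pair (5 rats). Tissue and blood radioactivity were counted as % injected dose/g and tissue-to-blood ratio.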

Rattus norvegicus [7] = species on record: Rattus norvegicus; test: Percent injected dose per gram spleen at 1 hr with unlabeled estradiol; assay type: functional; method in brief: as §3
Rattus norvegicus [8] = species on record: Rattus norvegicus; test: Percent injected dose per gram spleen at 3h; assay type: functional; method in brief: as §2
Rattus norvegicus [9] = species on record: Rattus norvegicus; test: Percent injected dose per gram thyroid at 3h; assay type: functional, Thyroid gland; method in brief: as §2
Rattus norvegicus [10] = species on record: Rattus norvegicus; test: Percent injected dose per gram blood at 3h; assay type: functional; method in brief: as §1
[11] = Ovary/blood distribution ratio was determined in immature female rats at 1 hr with unlabeled estradiol; assay type: functional
Method in brief: (§4)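 Immature (25-day, ca. 50 g) Sprague-Dawley female rats received an iv injection (jugular or tail vein) of HPLC-purified tracer in ethanol plus 0.9% NaCl/rat serum 1:1. Doses were 2 μCi [125I]iodo tracer (≤15 pmol), or 2 μCi [77Br]bromo tracer (≤1.25 pmol) with 2 μCi 16α-[125I]iodoestradiol. Animals were killed at 1 h; blood and tissues were weighed and γ-counted. Blocking: coinjected unlabeled estradiol, 9 μg (iodo) or 18 μg (bromo). Mean ± SD.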

[12] = Ovary/blood distribution ratio was determined in immature female rats at 3h; assay type: functional; method in brief: as §1
[13] = Liver/blood distribution ratio was determined in immature female rats at 1 hr with unlabeled estradiol; assay type: functional; method in brief: as §4
[14] = Liver/blood distribution ratio was determined in immature female rats at 6 hr; assay type: functional; method in brief: as §1
[15] = Lung/blood distribution ratio was determined in immature female rats at 6 hr; assay type: functional; method in brief: as §1
[16] = Spleen/blood distribution ratio was determined immature female rats at 6 hr; assay type: functional; method in brief: as §2
[17] = Tissue/blood distribution ratio was measured in immature female rats at 1 hr; assay type: functional; method in brief: as §2
[18] = Thyroid/blood distribution ratio was determined in immature female rats at 1 hr with unlabeled estradiol; assay type: functional; method in brief: as §3
[19] = Uptake ratio was measured with 16-alpha-[125I]-iodo-17-beta-estradiol in immature rats at 6 hr; assay type: functional
Method in brief: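 Immature (25 day, ca. 50 g) female Sprague-Dawley rats received iv (jugular or tail vein) 2 μCi each of the 77Br ligand (≤1.25 pmol/dose) and 16α-[125I]iodoestradiol (2 pmol/dose), in ethanol plus 0.9% NaCl/rat serum 1:1. Rats were killed at 3 or 6 h, five per time point. Blood and tissues were weighed and counted. The 77Br/125I ratio was calculated per rat and averaged. Nontarget was the mean of esophagus, spleen, lung and muscle.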

Rattus norvegicus [20] = species on record: Rattus norvegicus; test: Percent injected dose per gram Uterus at 3h; assay type: functional; method in brief: as §1
Rattus norvegicus [21] = species on record: Rattus norvegicus; test: Percent injected dose per gram kidney at 6 hr; assay type: functional; method in brief: as §1
Rattus norvegicus [22] = species on record: Rattus norvegicus; test: Percent injected dose per gram spleen at 6 hr; assay type: functional; method in brief: as §2
[23] = Lung/blood distribution ratio was determined in immature female rats at 1 hr with unlabeled estradiol; assay type: functional; method in brief: as §4

SMILES: CC[C@H](c1ccc(O)cc1)[C@@H](CBr)c1ccc(O)cc1
- 1/krel (Rattus norvegicus [1]): 1.17
- Injected (Rattus norvegicus [2]): 3.19
- Injected dose (Rattus norvegicus [3]): 0.68%
- Injected dose (Rattus norvegicus [4]): 1.28%
- Injected dose [5]: 0.93%
- Injected dose (Rattus norvegicus [6]): 0.8%
- Injected dose (Rattus norvegicus [7]): 0.34%
- Injected dose (Rattus norvegicus [8]): 0.6%
- Injected dose (g) (Rattus norvegicus [9]): 0.09%
- Injected dose (Rattus norvegicus [10]): 1.24%
- Ratio [11]: 0.74
- Ratio [12]: 1.23
- Ratio [13]: 1.51
- Ratio [14]: 0.69
- Ratio [15]: 0.76
- Ratio [16]: 0.55
- Ratio [17]: 1
- Ratio [18]: 0.25
- Ratio [19]: 0.58 and 0.33%
- Injected dose (Rattus norvegicus [20]): 3.59%
- Injected dose (Rattus norvegicus [21]): 0.9%
- Injected dose (Rattus norvegicus [22]): 0.69%
- Ratio [23]: 0.82
